Laboratory results from ChEMBL document CHEMBL4270541, “Synthesis and antimicrobial evaluation of amino sugar-based naphthoquinones and isoquinoline-5,8-diones and their halogenated compounds” (Eur J Med Chem, 2018).
In brackets after ≈: the same amount, converted by molar mass.

How the values were obtained:
Staphylococcus simulans [1] = assay: Ratio of MBC99.9 to MIC for Staphylococcus simulans INCQS 00254 ATCC 27851; assay type: functional
Procedure, shortened: (§1)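 MBC/MIC ratio from the 24 h, 37°C microdilution MIC and the agar-plating MBC (99.9% growth inhibition). A ratio ≤2 was classed as bactericidal and ≥4 as bacteriostatic.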

Pseudomonas aeruginosa [2] = assay: Antimicrobial activity against Pseudomonas aeruginosa INCQS 00099 ATCC 27853 assessed as zone of inhibition at 5 mg/ml after 18 to 24 hrs by disc diffusion method; assay type: functional; settings: read-out: IZ
[3] = tested on: Staphylococcus epidermidis; assay: Antimicrobial activity against Staphylococcus epidermidis INCQS 00016 ATCC 12228 after 24 hrs by microdilution assay; assay type: functional; settings: ATCC 12228 INCQS 00016, 24 h
Staphylococcus simulans [4] = assay: Antimicrobial activity against Staphylococcus simulans INCQS 00254 ATCC 27851 after 24 hrs by microdilution assay; assay type: functional; settings: INCQS 00254 ATCC 27851, 24 h
Pseudomonas aeruginosa [5] = assay: Antimicrobial activity against Pseudomonas aeruginosa INCQS 00099 ATCC 27853 after 24 hrs by microdilution assay; assay type: functional; settings: INCQS 00099 ATCC 27853, 24 h
Klebsiella pneumoniae = assay: Antimicrobial activity against Klebsiella pneumoniae INCQS 00083 ATCC 4352 assessed as zone of inhibition at 5 mg/ml after 18 to 24 hrs by disc diffusion method; assay type: functional; settings: read-out: IZ
Staphylococcus aureus [6] = assay: Antimicrobial activity against Staphylococcus aureus INCQS 00015 ATCC 25923 after 24 hrs by microdilution assay; assay type: functional; settings: INCQS 00015 ATCC 25923, 24 h
Proteus mirabilis = assay: Antimicrobial activity against Proteus mirabilis INCQS 00095 ATCC 15290 assessed as zone of inhibition at 5 mg/ml after 18 to 24 hrs by disc diffusion method; assay type: functional; settings: read-out: IZ
Staphylococcus aureus [7] = assay: Antimicrobial activity against Staphylococcus aureus INCQS 00015 ATCC 25923 assessed as zone of inhibition at 5 mg/ml after 18 to 24 hrs by disc diffusion method; assay type: functional; settings: read-out: IZ
Escherichia coli [8] = assay: Bactericidal activity against Escherichia coli INCQS 00033 ATCC 25922 incubated for 24 hrs followed by transfer of microbial suspension to agar plates and measured after 24 hrs post transfer by resazurin dye-based colorimetric analysis; assay type: functional; settings: ATCC 25922 INCQS 00033, 24 h, read-out: MBC99.9
Procedure, shortened: (§2)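 For MBC, 10 µL from each clear MIC well was plated on agar and incubated 24 h at 37°C. MBC is the minimum concentration inhibiting 99.9% of growth. […] Triplicate.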

Escherichia coli [9] = assay: Antimicrobial activity against Escherichia coli INCQS 00033 ATCC 25922 assessed as zone of inhibition at 5 mg/ml after 18 to 24 hrs by disc diffusion method; assay type: functional; settings: ATCC 25922 INCQS 00033, read-out: IZ
Pseudomonas aeruginosa [10] = assay: Ratio of MBC99.9 to MIC for Pseudomonas aeruginosa INCQS 00099 ATCC 27853; assay type: functional; procedure, shortened: as §1
Staphylococcus aureus [11] = assay: Antimicrobial activity against methicillin-resistant Staphylococcus aureus BMB9393 after 24 hrs by microdilution assay; assay type: functional; settings: BMB9393, 24 h
Staphylococcus aureus [12] = assay: Bactericidal activity against methicillin-resistant Staphylococcus aureus BMB9393 incubated for 24 hrs followed by transfer of microbial suspension to agar plates and measured after 24 hrs post transfer by resazurin dye-based colorimetric analysis; assay type: functional; settings: BMB9393, 24 h, read-out: MBC99.9
Procedure, shortened: (§3)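 From MIC wells with no visible growth, 10 µL is transferred to agar plates and incubated 24 h at 37°C. MBC is the minimum concentration inhibiting 99.9% of growth. […] Triplicate.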

[13] = tested on: Staphylococcus epidermidis; assay: Ratio of MBC99.9 to MIC for Staphylococcus epidermidis INCQS 00016 ATCC 12228; assay type: functional, ATCC 12228 INCQS 00016; procedure, shortened: as §1
Pseudomonas aeruginosa [14] = assay: Bactericidal activity against Pseudomonas aeruginosa INCQS 00099 ATCC 27853 incubated for 24 hrs followed by transfer of microbial suspension to agar plates and measured after 24 hrs post transfer by resazurin dye-based colorimetric analysis; assay type: functional; settings: INCQS 00099 ATCC 27853, 24 h, read-out: MBC99.9; procedure, shortened: as §2
Staphylococcus aureus [15] = assay: Antimicrobial activity against methicillin-resistant Staphylococcus aureus BMB9393 assessed as zone of inhibition at 5 mg/ml after 18 to 24 hrs by disc diffusion method; assay type: functional; settings: read-out: IZ
Staphylococcus aureus [16] = assay: Ratio of MBC99.9 to MIC for methicillin-resistant Staphylococcus aureus BMB9393; assay type: functional
Procedure, shortened: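 MBC (99.9% kill on agar subculture of clear MIC wells, 24 h, 37°C) divided by broth microdilution MIC (24 h, 37°C). Ratio ≤2 taken as bactericidal and ≥4 as bacteriostatic.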

Staphylococcus simulans [17] = assay: Antimicrobial activity against Staphylococcus simulans INCQS 00254 ATCC 27851 assessed as zone of inhibition at 5 mg/ml after 18 to 24 hrs by disc diffusion method; assay type: functional; settings: read-out: IZ
Escherichia coli [18] = assay: Ratio of MBC99.9 to MIC for Escherichia coli INCQS 00033 ATCC 25922; assay type: functional, ATCC 25922 INCQS 00033; procedure, shortened: as §1
[19] = tested on: Staphylococcus epidermidis; assay: Bactericidal activity against Staphylococcus epidermidis INCQS 00016 ATCC 12228 incubated for 24 hrs followed by transfer of microbial suspension to agar plates and measured after 24 hrs post transfer by resazurin dye-based colorimetric analysis; assay type: functional; settings: ATCC 12228 INCQS 00016, 24 h, read-out: MBC99.9; procedure, shortened: as §2
[20] = Hemolytic activity against human erythrocytes assessed as hemolysis at 200 ug/ml after 3 hrs by spectrophotometric analysis relative to control; assay type: ADME, cell-based, Erythrocyte; settings: read-out: Activity
Procedure, shortened: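 Erythrocytes collected in citrate tubes, washed three times with PBS pH 7.4 by centrifugation and resuspended in PBS. Incubated with compounds at 200 µg/mL for 3 h at 37°C. Released hemoglobin was read in the supernatant at 545 nm against 1% Triton X-100 (complete lysis) and 1% DMSO (negative control). Below 10% hemolysis was taken as hemocompatible. Three independent experiments.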

Staphylococcus simulans [21] = assay: Bactericidal activity against Staphylococcus simulans INCQS 00254 ATCC 27851 incubated for 24 hrs followed by transfer of microbial suspension to agar plates and measured after 24 hrs post transfer by resazurin dye-based colorimetric analysis; assay type: functional; settings: INCQS 00254 ATCC 27851, 24 h, read-out: MBC99.9; procedure, shortened: as §2
Staphylococcus aureus [22] = assay: Ratio of MBC99.9 to MIC for Staphylococcus aureus INCQS 00015 ATCC 25923; assay type: functional; procedure, shortened: as §1
Staphylococcus aureus [23] = assay: Bactericidal activity against Staphylococcus aureus INCQS 00015 ATCC 25923 incubated for 24 hrs followed by transfer of microbial suspension to agar plates and measured after 24 hrs post transfer by resazurin dye-based colorimetric analysis; assay type: functional; settings: INCQS 00015 ATCC 25923, 24 h, read-out: MBC99.9; procedure, shortened: as §3
Enterococcus faecalis = assay: Antimicrobial activity against Enterococcus faecalis INCQS 00234 ATCC 29212 assessed as zone of inhibition at 5 mg/ml after 18 to 24 hrs by disc diffusion method; assay type: functional; settings: ATCC 29212 INCQS 00234, read-out: IZ
Escherichia coli [24] = assay: Antimicrobial activity against Escherichia coli INCQS 00033 ATCC 25922 after 24 hrs by microdilution assay; assay type: functional; settings: ATCC 25922 INCQS 00033, 24 h
[25] = tested on: Staphylococcus epidermidis; assay: Antimicrobial activity against Staphylococcus epidermidis INCQS 00016 ATCC 12228 assessed as zone of inhibition at 5 mg/ml after 18 to 24 hrs by disc diffusion method; assay type: functional; settings: ATCC 12228 INCQS 00016, read-out: IZ

Row | Structure (SMILES) | Ratio (Staphylococcus simulans [1]) | zone of inhibition at 5000 µg/mL (Pseudomonas aeruginosa [2]) [mm] | MIC [3] [µg/mL] | MIC (Staphylococcus simulans [4]) [µg/mL] | MIC (Pseudomonas aeruginosa [5]) [µg/mL] | zone of inhibition at 5000 µg/mL (Klebsiella pneumoniae) [mm] | MIC (Staphylococcus aureus [6]) [µg/mL] | zone of inhibition at 5000 µg/mL (Proteus mirabilis) [mm] | zone of inhibition at 5000 µg/mL (Staphylococcus aureus [7]) [mm] | MBC (Escherichia coli [8]) [µg/mL] | zone of inhibition at 5000 µg/mL (Escherichia coli [9]) [mm] | Ratio (Pseudomonas aeruginosa [10]) | MIC (Staphylococcus aureus [11]) [µg/mL] | MBC (Staphylococcus aureus [12]) [µg/mL] | Ratio [13] | MBC (Pseudomonas aeruginosa [14]) [µg/mL] | zone of inhibition at 5000 µg/mL (Staphylococcus aureus [15]) [mm] | zone of inhibition at 5000 µg/mL (Staphylococcus simulans [17]) [mm] | Ratio (Escherichia coli [18]) | MBC [19] [µg/mL] | other results
1 | NC1=C(Br)C(=O)c2ccccc2C1=O | 1 | 14 | 128 (≈ 508 µM) | 128 (≈ 508 µM) | 32 (≈ 127 µM) | 0 | 64 (≈ 254 µM) | 0 | 10 | 64 (≈ 254 µM) | 8 | 1 | 64 (≈ 254 µM) | 64 (≈ 254 µM) | 1 | 32 (≈ 127 µM) | 16 | 17 | 1 | 128 (≈ 508 µM) | Ratio (Staphylococcus aureus [16]): 1; hemolysis at 3 h, 200 ug/ml [20]: 10.1 to 14.4%; MBC (Staphylococcus simulans [21]): 128 µg/mL (≈ 508 µM); Ratio (Staphylococcus aureus [22]): 1; MBC (Staphylococcus aureus [23]): 64 µg/mL (≈ 254 µM); zone of inhibition at 5000 µg/mL (Enterococcus faecalis): 0 mm; MIC (Escherichia coli [24]): 64 µg/mL (≈ 254 µM); zone of inhibition at 5000 µg/mL [25]: 12 mm
2 | NC1=CC(=O)c2ccccc2C1=O | 1 | 12 | 128 (≈ 739 µM) | 64 (≈ 370 µM) | 64 (≈ 370 µM) | 0 | 64 (≈ 370 µM) | 0 | 15 | 32 (≈ 185 µM) | 20 | 1 | 64 (≈ 370 µM) | 64 (≈ 370 µM) | 1 | 64 (≈ 370 µM) | 17 | 18 | 1 | 128 (≈ 739 µM) | hemolysis at 3 h, 200 ug/ml [20]: 10.1 to 14.4%; MBC (Staphylococcus simulans [21]): 64 µg/mL (≈ 370 µM); Ratio (Staphylococcus aureus [22]): 1; MBC (Staphylococcus aureus [23]): 64 µg/mL (≈ 370 µM); zone of inhibition at 5000 µg/mL (Enterococcus faecalis): 0 mm; MIC (Escherichia coli [24]): 32 µg/mL (≈ 185 µM); zone of inhibition at 5000 µg/mL [25]: 17 mm
